Broadly, the inhibition is the relative decrease from the control value, in per cent. For orientation: IC50 means the point on the concentration scale where inhibition reaches its midpoint.

Active and inactive are the calls of the source. No cut-off for these calls is given here.

Acetylcholinesterase (Electrophorus electricus), sequence (O42275 24-633 limits assumed): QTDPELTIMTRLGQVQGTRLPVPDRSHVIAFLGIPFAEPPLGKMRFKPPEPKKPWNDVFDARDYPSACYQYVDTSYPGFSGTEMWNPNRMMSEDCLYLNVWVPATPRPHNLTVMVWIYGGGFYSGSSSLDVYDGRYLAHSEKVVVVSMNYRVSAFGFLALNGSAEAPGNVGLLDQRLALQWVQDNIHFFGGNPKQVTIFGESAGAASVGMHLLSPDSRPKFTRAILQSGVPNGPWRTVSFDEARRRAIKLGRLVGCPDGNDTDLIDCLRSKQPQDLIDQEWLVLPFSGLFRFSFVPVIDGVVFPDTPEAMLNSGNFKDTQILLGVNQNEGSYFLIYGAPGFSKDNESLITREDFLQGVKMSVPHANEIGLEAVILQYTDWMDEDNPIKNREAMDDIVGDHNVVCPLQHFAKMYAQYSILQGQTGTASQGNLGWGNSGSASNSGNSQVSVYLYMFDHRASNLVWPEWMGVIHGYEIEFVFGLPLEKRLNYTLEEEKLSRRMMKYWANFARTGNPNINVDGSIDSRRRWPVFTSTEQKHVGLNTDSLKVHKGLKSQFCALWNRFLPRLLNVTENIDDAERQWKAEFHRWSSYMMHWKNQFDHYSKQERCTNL
Cholinesterase (Equus caballus, UniProt P81908), sequence (P81908 whole entry): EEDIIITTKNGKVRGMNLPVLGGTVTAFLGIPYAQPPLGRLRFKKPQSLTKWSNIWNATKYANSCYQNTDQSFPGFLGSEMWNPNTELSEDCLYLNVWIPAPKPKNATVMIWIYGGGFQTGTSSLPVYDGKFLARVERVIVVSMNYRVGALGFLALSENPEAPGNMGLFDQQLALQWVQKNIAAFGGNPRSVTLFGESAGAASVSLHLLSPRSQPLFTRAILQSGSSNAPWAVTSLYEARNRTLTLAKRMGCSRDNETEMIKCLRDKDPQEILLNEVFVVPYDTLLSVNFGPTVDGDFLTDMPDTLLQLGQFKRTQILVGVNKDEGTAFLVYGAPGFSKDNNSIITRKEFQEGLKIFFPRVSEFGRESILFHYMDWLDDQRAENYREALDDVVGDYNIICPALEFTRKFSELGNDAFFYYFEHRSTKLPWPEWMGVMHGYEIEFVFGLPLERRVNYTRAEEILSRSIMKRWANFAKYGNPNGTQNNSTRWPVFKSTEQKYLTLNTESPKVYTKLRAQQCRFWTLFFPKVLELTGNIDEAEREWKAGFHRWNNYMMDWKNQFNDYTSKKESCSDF

One data set has as its target Acetylcholinesterase (Electrophorus electricus) (UniProt O42275). Nature of the data set: Inhibition of electric eel AChE at 100 uM using acetylthiocholine iodide as substrate preincubated for 10 mins followed by substrate addition and measured for 10 mins by Ellman's method relative to control. The note with it: time 20.0 min. A digest of the protocol: (§1)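 Ellman single-concentration screen in 50 mM Tris-HCl pH 8.0 with DTNB (6.8 mM stock) and 1% DMSO. Enzyme solution 0.4 U/mL AChE or 0.8 U/mL BChE. Compound and enzyme preincubated 10 min at 25 °C, then ATI (10 mM stock) or BTI (30 mM stock) added. A412 followed for 10 min, blank-subtracted, % inhibition versus no-compound control. Triplicate.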
Background: Ellman's reagent forms a yellow product with free thiols.
On to `Cn1c(=O)sc2cc(NC(=O)CCCN3CCC(c4ccccc4)CC3)ccc21`, for which the inhibition was determined as 32%.

The compound `Cn1c(=O)sc2cc(NC(=O)CCCCN3CCC(c4ccccc4)CC3)ccc21` registered an inhibition of 30%.

Turning to `Cn1c(=O)sc2cc(NC(=O)CCN3CCC(c4ccccc4)CC3)ccc21`, the inhibition worked out at 60%.

In turn, `Cn1c(=O)sc2cc(C(=O)CCN3CCC(c4ccccc4)CC3)ccc21` registered an inhibition of 81%.

The target in another data set is Acetylcholinesterase (Electrophorus electricus, UniProt O42275). Nature of the data set: Inhibition of electric eel AChE using acetylthiocholine iodide as substrate preincubated for 10 mins followed by substrate addition and measured for 10 mins by Ellman's method.
Acetylcholinesterase, sequence (O42275 whole entry): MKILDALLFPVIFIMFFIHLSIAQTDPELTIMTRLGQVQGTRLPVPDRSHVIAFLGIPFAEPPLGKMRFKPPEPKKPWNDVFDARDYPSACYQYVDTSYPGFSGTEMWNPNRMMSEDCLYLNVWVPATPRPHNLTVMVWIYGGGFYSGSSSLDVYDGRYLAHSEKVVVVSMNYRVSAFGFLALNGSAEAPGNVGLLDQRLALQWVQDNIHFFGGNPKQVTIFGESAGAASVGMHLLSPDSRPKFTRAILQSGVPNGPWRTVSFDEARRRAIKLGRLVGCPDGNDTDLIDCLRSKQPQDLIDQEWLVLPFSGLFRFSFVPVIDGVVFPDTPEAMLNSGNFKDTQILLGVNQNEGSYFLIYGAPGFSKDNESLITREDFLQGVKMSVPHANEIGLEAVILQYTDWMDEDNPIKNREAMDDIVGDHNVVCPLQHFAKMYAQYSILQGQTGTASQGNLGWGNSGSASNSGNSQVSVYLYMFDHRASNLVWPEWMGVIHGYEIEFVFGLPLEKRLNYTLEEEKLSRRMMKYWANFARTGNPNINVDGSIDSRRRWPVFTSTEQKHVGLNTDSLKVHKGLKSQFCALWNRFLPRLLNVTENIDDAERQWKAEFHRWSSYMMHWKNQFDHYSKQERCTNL
Conditions: not given
The compound `Cn1c(=O)sc2cc(NC(=O)CCN3CCC(c4ccccc4)CC3)ccc21` displayed an IC50 of 60.3 µM.

On to `Cn1c(=O)sc2cc(C(=O)CCN3CCC(c4ccccc4)CC3)ccc21`, for which the midpoint of inhibition, the IC50, lay at 4.32 µM.

The target in another data set is Cholinesterase (Equus caballus) (UniProt P81908). Nature of the data set: Inhibition of equine serum BChE at 100 uM using butyrylthiocholine iodide as substrate preincubated for 10 mins followed by substrate addition and measured for 10 mins by Ellman's method relative to control. Particulars: time 20.0 min. A digest of the protocol: as §1
Cholinesterase (Equus caballus), sequence (P81908 whole entry): as the sequence (P81908 whole entry) above
Turning to `Cn1c(=O)sc2cc(NC(=O)CCCN3CCC(c4ccccc4)CC3)ccc21`, the inhibition was determined as 90%.

In the case of `Cn1c(=O)sc2cc(NC(=O)CCCCN3CCC(c4ccccc4)CC3)ccc21`, the inhibition was determined as 96%.

Take `Cn1c(=O)sc2cc(NC(=O)CCN3CCC(c4ccccc4)CC3)ccc21`: the inhibition is 81%.

The compound `Cn1c(=O)sc2cc(C(=O)CCN3CCC(c4ccccc4)CC3)ccc21` came in with an inhibition of 79%.

Another data set concerns the target Cholinesterase (Equus caballus, UniProt P81908). Nature of the data set: Inhibition of equine serum BChE using butyrylthiocholine iodide as substrate preincubated for 10 mins followed by substrate addition and measured for 10 mins by Ellman's method.
Conditions: not given
A digest of the protocol: (§2)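 BChE (0.8 U/mL solution) preincubated with inhibitor 10 min at 25 °C in Tris-HCl pH 8.0 with DTNB and 1% DMSO, then BTI (30 mM stock) added. A412 read over 10 min, blank-corrected. IC50 from log[inhibitor] versus % inhibition. Triplicate, mean ± SD.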
With `Cn1c(=O)sc2cc(NC(=O)CCCN3CCC(c4ccccc4)CC3)ccc21`, inhibition was half-maximal at 9.65 µM (IC50).

As to `Cn1c(=O)sc2cc(NC(=O)CCCCN3CCC(c4ccccc4)CC3)ccc21`, half-maximal inhibition (IC50) required 2.98 µM.

On to `Cn1c(=O)sc2cc(NC(=O)CCN3CCC(c4ccccc4)CC3)ccc21`, for which the IC50 came to 11.1 µM.

`Cn1c(=O)sc2cc(C(=O)CCN3CCC(c4ccccc4)CC3)ccc21` yielded an IC50 of 14 µM.

Another data set deals with Cholinesterase (Homo sapiens, UniProt P06276). Nature of the data set: Inhibition of recombinant human BChE using butyrylthiocholine iodide as substrate preincubated for 10 mins followed by substrate addition and measured for 10 mins by Ellman's method.
Cholinesterase (Homo sapiens, UniProt P06276), sequence (P06276 whole entry): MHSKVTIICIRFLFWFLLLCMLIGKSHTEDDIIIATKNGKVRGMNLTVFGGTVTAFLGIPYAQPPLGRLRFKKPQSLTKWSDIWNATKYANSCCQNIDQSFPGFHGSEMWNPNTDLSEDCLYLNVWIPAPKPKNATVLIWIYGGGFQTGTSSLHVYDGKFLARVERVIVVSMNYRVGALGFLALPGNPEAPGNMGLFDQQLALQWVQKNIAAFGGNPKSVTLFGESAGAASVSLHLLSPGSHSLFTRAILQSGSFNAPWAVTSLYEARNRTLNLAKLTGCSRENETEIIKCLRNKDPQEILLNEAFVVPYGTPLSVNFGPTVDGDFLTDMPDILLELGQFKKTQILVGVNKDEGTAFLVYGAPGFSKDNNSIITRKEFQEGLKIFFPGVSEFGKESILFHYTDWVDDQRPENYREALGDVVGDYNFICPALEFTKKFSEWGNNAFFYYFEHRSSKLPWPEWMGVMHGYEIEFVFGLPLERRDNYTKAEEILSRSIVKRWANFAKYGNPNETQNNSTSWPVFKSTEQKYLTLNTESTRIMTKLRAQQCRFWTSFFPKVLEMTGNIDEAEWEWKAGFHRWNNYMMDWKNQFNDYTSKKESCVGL
Conditions: not given
The essentials:
as §2
As for `Cn1c(=O)sc2cc(NC(=O)CCCCN3CCC(c4ccccc4)CC3)ccc21`, the concentration for half-maximal inhibition (IC50) stood at 2.56 µM.

The species named for another data set is Homo sapiens. Nature of the data set: Reversible inhibition of recombinant human BChE assessed as residual activity at 0.1 times IC50 using butyrylthiocholine iodide as substrate preincubated for 30 mins followed by 100-fold dilution in presence of substrate and measured after 15 mins by Ellman's method relative to control. Particulars: time 45.0 min.
In the case of `Cn1c(=O)sc2cc(NC(=O)CCCCN3CCC(c4ccccc4)CC3)ccc21`, the Activity is 98.4%.

For the next data set, the species on record is Homo sapiens. Nature of the data set: Reversible inhibition of recombinant human BChE assessed as residual activity at IC50 using butyrylthiocholine iodide as substrate preincubated for 30 mins followed by 100-fold dilution in presence of substrate and measured after 15 mins by Ellman's method relative to control. Particulars: time 45.0 min.
Regarding `Cn1c(=O)sc2cc(NC(=O)CCCCN3CCC(c4ccccc4)CC3)ccc21`, the Activity came out at 81.5%.

System in the next data set: not listed separately
Briefly: Antioxidant activity assessed as trolox equivalent of AAPH radical scavenging activity at 10 uM measured every min for 90 mins by ORAC-FL assay. The format is functional.
Conditions: not given
A digest of the protocol:
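ORAC-FL in 75 mM phosphate buffer pH 7.4. Sample and fluorescein (150 nM final) preincubated 15 min at 37 °C, then AAPH (12 mM final) added. Fluorescence (ex 485/em 535 nm) read each minute for 90 min. Net AUC after blank subtraction, converted to Trolox equivalents from a Trolox curve (0.5–8, final; Trolox = 1). Duplicate wells, three independent assays.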
Take `Cn1c(=O)sc2cc(NC(=O)CCCN3CCC(c4ccccc4)CC3)ccc21`: the Activity is 2.93 equiv.

For the compound `Cn1c(=O)sc2cc(NC(=O)CCCCN3CCC(c4ccccc4)CC3)ccc21`, the Activity was determined as 2.61 equiv.

With `Cn1c(=O)sc2cc(NC(=O)CCN3CCC(c4ccccc4)CC3)ccc21`, the Activity stood at 4.31 equiv.

For the compound `Cn1c(=O)sc2cc(C(=O)CCN3CCC(c4ccccc4)CC3)ccc21`, the Activity was found to be 3.1 equiv.

A further data set deals with THP-1. Nature of the data set: Antiinflammatory activity in LPS-induced human THP-1 cells assessed as reduction in IL1beta release at 10 uM peincubated for 1 hr followed by LPS stimulation and measured after 24 hrs by EIA. In kind it is functional, cell-based. The note with it: time 25.0 hrs. A digest of the protocol:
(§3)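 THP-1 cells grown in RPMI 1640 with 10% FCS, penicillin and streptomycin at 37 °C, 5% CO2, then plated overnight at 4×10⁴ cells/well. Test compound added 1 h before 100 ng/ml E. coli O111:B4 LPS; 24 h incubation. Untreated and LPS-only controls. […]; cytokine read by EIA at 450 nm against a standard curve. At least triplicate.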
As for `Cn1c(=O)sc2cc(NC(=O)CCCN3CCC(c4ccccc4)CC3)ccc21`, the outcome was Active.

In the case of `Cn1c(=O)sc2cc(NC(=O)CCCCN3CCC(c4ccccc4)CC3)ccc21`, the outcome was Active.

For the next data set, the system named is THP-1. Nature of the data set: Antiinflammatory activity in LPS-induced human THP-1 cells assessed as reduction in IL6 release at 10 uM peincubated for 1 hr followed by LPS stimulation and measured after 24 hrs by EIA. Particulars: time 25.0 hrs. In kind it is functional, cell-based. The essentials:
as §3
In the case of `Cn1c(=O)sc2cc(NC(=O)CCCN3CCC(c4ccccc4)CC3)ccc21`, the result was Active.

Consider `Cn1c(=O)sc2cc(NC(=O)CCCCN3CCC(c4ccccc4)CC3)ccc21`, for which the result was Active.

The next data set has as its system THP-1. Nature of the data set: Antiinflammatory activity in LPS-induced human THP-1 cells assessed as reduction in TNFalpha release at 10 uM peincubated for 1 hr followed by LPS stimulation and measured after 24 hrs by EIA. The format is functional, cell-based. The note with it: time 25.0 hrs. The essentials:
as §3
In the case of `Cn1c(=O)sc2cc(NC(=O)CCCN3CCC(c4ccccc4)CC3)ccc21`, the result was Active.

Turning to `Cn1c(=O)sc2cc(NC(=O)CCCCN3CCC(c4ccccc4)CC3)ccc21`, the result was Active.

Another data set concerns THP-1. Nature of the data set: Antiinflammatory activity in LPS-induced human THP-1 cells assessed as reduction in nitric oxide release at 10 uM peincubated for 1 hr followed by LPS stimulation and measured after 24 hrs by ELISA. In kind it is functional, cell-based. The note with it: time 25.0 hrs. A digest of the protocol:
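THP-1 cells plated overnight at 4×10⁴ cells/well, given test compound 1 h before 100 ng/ml LPS (E. coli O111:B4), then incubated 24 h. Cell-free supernatants stored at −20 °C, then NO measured by ELISA kit (sensitivity 1,12 […]) from a standard curve. Untreated cells as negative control, LPS-only as positive control. At least triplicate.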
In the case of `Cn1c(=O)sc2cc(NC(=O)CCCN3CCC(c4ccccc4)CC3)ccc21`, the outcome was Active.

Turning to `Cn1c(=O)sc2cc(NC(=O)CCCCN3CCC(c4ccccc4)CC3)ccc21`, the outcome was Active.

The next data set deals with Amyloid-beta precursor protein (Homo sapiens) (UniProt P05067). Briefly: Inhibition of amyloid beta (1 to 42) (unknown origin) self-induced aggregation at 50 uM by Thioflavin T based fluorometric assay relative to control.
Amyloid-beta precursor protein (Homo sapiens), sequence (P05067 whole entry): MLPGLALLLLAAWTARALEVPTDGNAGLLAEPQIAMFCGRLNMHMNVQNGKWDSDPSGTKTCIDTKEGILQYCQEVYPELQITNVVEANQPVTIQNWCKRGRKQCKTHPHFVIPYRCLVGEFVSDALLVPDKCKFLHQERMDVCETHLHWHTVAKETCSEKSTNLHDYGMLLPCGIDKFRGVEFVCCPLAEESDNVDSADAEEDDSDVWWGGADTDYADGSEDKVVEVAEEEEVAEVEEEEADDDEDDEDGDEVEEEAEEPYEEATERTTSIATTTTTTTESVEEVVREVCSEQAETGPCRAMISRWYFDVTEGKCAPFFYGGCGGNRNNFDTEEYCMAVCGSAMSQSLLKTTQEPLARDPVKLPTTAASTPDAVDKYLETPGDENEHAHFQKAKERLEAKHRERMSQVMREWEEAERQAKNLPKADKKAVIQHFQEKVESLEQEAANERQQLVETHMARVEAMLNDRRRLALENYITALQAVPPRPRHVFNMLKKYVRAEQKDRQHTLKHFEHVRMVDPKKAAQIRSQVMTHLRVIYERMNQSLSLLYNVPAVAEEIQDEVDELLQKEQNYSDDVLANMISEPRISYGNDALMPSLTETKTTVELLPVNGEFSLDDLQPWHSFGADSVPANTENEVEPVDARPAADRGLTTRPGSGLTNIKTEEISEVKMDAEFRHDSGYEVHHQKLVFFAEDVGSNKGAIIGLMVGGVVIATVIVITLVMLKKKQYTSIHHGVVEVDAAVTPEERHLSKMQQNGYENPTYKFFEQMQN
Conditions: not given
The essentials:
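Thioflavin T fluorometric assay of Aβ1-42 self-aggregation, with inhibitor and Aβ42 both at 50 (equimolar). Samples dissolved in DMSO. Result given as % inhibition, mean of two independent experiments each run in triplicate.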
The compound `Cn1c(=O)sc2cc(NC(=O)CCCCN3CCC(c4ccccc4)CC3)ccc21` yielded an inhibition of 55.6%.

System in the next data set: not listed separately
Briefly: Induction of apoptosis in mouse 3T3 cells assessed as necrotic cells at 10 uM measured after 24 hrs by Annexin V-FITC/propidium iodide staining based flow cytometry (reference value: 0%). In kind it is cell-based. Particulars: 3t3, 24 h. A digest of the protocol: (§4)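 3T3 fibroblasts exposed to compound for 24 h, with untreated cells as negative control. Cells trypsinized, PBS-washed, stained with Annexin V-FITC and PI by kit protocol, then analysed by flow cytometry. Populations: live (Annexin−/PI−), early apoptotic (Annexin+/PI−), late apoptotic (Annexin+/PI+) and dead (Annexin−/PI+). Percentages given as mean ± SD.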
Turning to `Cn1c(=O)sc2cc(NC(=O)CCCCN3CCC(c4ccccc4)CC3)ccc21`, the Activity entry is given as “<= 0.23%”.

System in the next data set: not listed separately
Nature of the data set: Induction of apoptosis in mouse 3T3 cells assessed as late apoptotic cells at 10 uM measured after 24 hrs by Annexin V-FITC/propidium iodide staining based flow cytometry (reference value: 0.1 to 0.13%). In kind it is cell-based. The note with it: 3t3, 24 h. A digest of the protocol: as §4
On the technique in general: A flow cytometer gives signals particle by particle.
For `Cn1c(=O)sc2cc(NC(=O)CCCCN3CCC(c4ccccc4)CC3)ccc21`, the Activity is listed as 0.33%.

System in another data set: not listed separately
Nature of the data set: Induction of apoptosis in mouse 3T3 cells assessed as viable cells at 10 uM measured after 24 hrs by Annexin V-FITC/propidium iodide staining based flow cytometry (reference value: 98.83 to 99%). The format is cell-based. Particulars: read-out: Activity. The essentials: as §4
In the case of `Cn1c(=O)sc2cc(NC(=O)CCCCN3CCC(c4ccccc4)CC3)ccc21`, the viability at 24 h, 10 µM was 93.8%.

System in another data set: not listed separately
Nature of the data set: Induction of apoptosis in mouse 3T3 cells assessed as early apoptotic cells at 10 uM measured after 24 hrs by Annexin V-FITC/propidium iodide staining based flow cytometry (Rvb <= 0.97%). In kind it is cell-based. Particulars: 3t3, 24 h. The essentials: as §4
Regarding `Cn1c(=O)sc2cc(NC(=O)CCCCN3CCC(c4ccccc4)CC3)ccc21`, the Activity worked out at 1.73%.

System in the next data set: not listed separately
Briefly: Cytotoxicity against mouse 3T3 cells assessed as cell viability at 0.1 uM measured after 24 hrs by MTT assay relative to control. The format is cell-based. Particulars: read-out: Activity. The essentials:
(§5)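 3T3 fibroblasts (ATCC CCL92) grown as adherent monolayers in DMEM with 10% inactivated FBS, 2 mM L-glutamine and penicillin/streptomycin at 37 °C, 5% CO2. Cells exposed to compounds for 24 h. MTT added for 4 h, formazan dissolved in SDS for 24 h, OD read at 570 nm. Viability given as % of untreated OD; at least triplicate, mean ± SD.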
For orientation: Formazan colour is commonly taken as a measure of viable cells.
For `Cn1c(=O)sc2cc(NC(=O)CCCCN3CCC(c4ccccc4)CC3)ccc21`, the viability at 24 h, 0.1 µM came to 98.9%.

System in a further data set: not listed separately
Nature of the data set: Cytotoxicity against mouse 3T3 cells assessed as cell viability at 1 uM measured after 24 hrs by MTT assay relative to control. The note with it: read-out: Activity. The format is cell-based. A digest of the protocol: as §5
Take `Cn1c(=O)sc2cc(NC(=O)CCCCN3CCC(c4ccccc4)CC3)ccc21`: the viability at 24 h, 1 µM is 97.1%.

System in another data set: not listed separately
Briefly: Cytotoxicity against mouse 3T3 cells assessed as cell viability at 10 uM measured after 24 hrs by MTT assay relative to control. The format is cell-based. Particulars: read-out: Activity. A digest of the protocol:
as §5
For the compound `Cn1c(=O)sc2cc(NC(=O)CCCCN3CCC(c4ccccc4)CC3)ccc21`, the viability at 24 h, 10 µM stood at 93.6%.

These data come from ChEMBL document CHEMBL4706649, “Design, synthesis and biological evaluation of new benzoxazolone/benzothiazolone derivatives as multi-target agents against Alzheimer's disease” (Eur J Med Chem, 2021).
